Screening data as filed in PubChem BioAssay.
Most compounds without a hit are left out; they make up all but 1.4% or so of the library.
GSTO1 counter: blocks human GSTO1 in RBBP9 counter-screen. P78417. recombinant GSTO1, activity-based probe fluorescence polarization. inhibition, % at 5.96 µM. 300,000 compounds, 1.1% hits. AID 1974;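 active means inhibition above the campaign mean inhibition plus 3 SD, cut at about 35% in these data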;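 further: 0% = GSTO1-1 with DMSO and 100% = wells lacking GSTO1-1 enzyme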
UBC9 SUMO inh: blocks human SUMOylation mediated by UBC9; P63279; HTRF SUMOylation assay, SAE1/SAE2 + UBC9, in vitro; inhibition, % at 35 µM; 290,000 compounds, 0.36% hits; in the data active means inhibition above about 50%, passing the limit was not always enough
HKDC1 inh: HKDC1 (human) hexokinase inhibition; AID 493160; 340,000 compounds, 0.16% hits; recombinant HKDC1, G6PDH/diaphorase resazurin coupled fluorescence; inhibition, % at 20 µM; Q2TB90;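 active means inhibition above about 35% when tested at 20 µM, limit read from the data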;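 further: plate controls were DMSO wells with enzyme for no effect and DMSO wells lacking enzyme for full effect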
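System: Recombinant HKDC1 hexokinase | Amount: HKDC1 at 5 µg/mL | Reagent: Glucose with 1 mM ATP | Doses: Single 20 µM dose | Incubation: Reaction time 90 min, room temperature, protected from light | Signal: Coupled resazurin fluorescence, excitation 525 nm, emission 613 nm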
Apaf1 inhib: blocks human Apaf-1 apoptosome activity | reconstituted apoptosome caspase-3 activity, DEVD-Rh110 fluorescence | O14727 | 330,000 compounds, 0.71% hits | inhibition, % at 20 µM; active means inhibition of at least 40% at 20 µM;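 further: plate controls were DMSO wells for no effect and DEVD-CHO caspase inhibitor wells for full effect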
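Material: reconstituted apoptosome with Apaf-1, cytochrome c, caspase-9, procaspase-3, dATP / Buffer or medium: pH 7.5 Hepes buffer with CHAPS, BSA, DTT / Also added: cytochrome c with DEVD-Rh110 / Schedule: compound with Apaf-1, dATP, procaspase-3 30 min, then 50 min reaction, room temperature / Technique: rhodamine 110 fluorescence at Ex 480/Em 540 nm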
Redox H2O2 prof: compounds producing H2O2 with reducing agent – biochemical, NIH compound library profiling, artefact control for MLSCN library redox annotation, primary screen; activation, % at 10 µM; 200,000 compounds, 0.03% hits; AID 878; DTT-dependent redox cycling H2O2, phenol red/HRP absorbance; 100% = 100 µM peroxide control, 0% = buffer;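 active means activation of at least 50% relative to the plate's high and low controls in the primary single-dose screen; inactive means activation below 50%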;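 further: compound incubated with DTT at 0.8 mM final as the reducing agent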
An asterisk follows results filed as active; i = inactive; nt = not tested or not shown.

SMILES	GSTO1 counter	UBC9 SUMO inh	HKDC1 inh	Apaf1 inhib	Redox H2O2 prof
COc1ccccc1OCC(=O)NCC1CCCN(C(=O)c2ccccc2C(C)=O)C1 (configuration not stated)	3	2	-1	0	nt
COc1ccc(CNC(=O)c2ccc(Cn3cc(Cl)cn3)o2)cc1	-5	-2	-4	-3	nt
COc1ccccc1N(C)S(=O)(=O)c1ccc(Cl)c(C(=O)NNC(=O)c2ccccc2O)c1	-3	10	-16	11	nt
CCOc1cccc(C(c2c(C)n(C)n(-c3ccccc3)c2=O)c2c(C)n(C)n(-c3ccccc3)c2=O)c1OC	-6	7	-1	7	nt
O=C(CN1C(=O)/C(=C\c2ccco2)SC1=S)Nc1ccc(O)cc1C(=O)O	24	82*	17	11	nt
O=C(Nc1ccc2c(c1)CCC2)C1CCN(c2c3c(nc4ncnn24)CCC3)CC1	0	21	14	-3	1
Cc1ccc2nc3c(cc(S(=O)(=O)c4ccccc4)c(=N)n3Cc3ccco3)c(=O)n2c1	6	80*	1	9	-1
O=C(Nc1ccccc1Cc1ccccc1)c1ccccc1NS(=O)(=O)c1ccc(Cl)s1	-93	58*	10	7	0
CCc1cc(SC#N)cc(CC)c1NC(=O)CCl	71*	2	-3	-3	1
CC(C)(C)OC(=O)N1CCC(c2c(C(=O)N3CCN(C(=O)c4ccco4)CC3)cnn2-c2ccc(F)cc2F)CC1	-3	-3	-8	-8	nt
C/C(=N\N=C(/N)SC1CC(=O)N(c2ccc(Cl)cc2)C1=O)c1cccs1 (configuration not stated)	36*	2	-1	-3	-7
O=C1CC(=O)N(Cc2ccco2)C(=O)N1	37*	27	12	9	-3
Cn1nccc1NC(=O)Nc1cccc(Br)c1	0	65*	-1	2	nt
CN(C)CCOc1ccc(-c2c(-c3ccccc3)sc3ccccc23)cc1	nt	nt	-1	77*	nt
COc1ccccc1NC(=O)C(C)Sc1nc(-c2ccccc2)cn1N (configuration not stated)	nt	nt	19	-13	nt
CC(C)C(=O)Nc1cccc(-c2cn3ccsc3n2)c1	-6	6	-6	67*	1
Cc1cc(S(=O)(=O)N2CCC3(CC2)OCCO3)c(C)cc1Cl	-3	-1	-5	13	nt
CCCN1CCCc2cc(CN)ccc21	64*	41	14	84*	0
C[n+]1cccc(C2C(C#N)=C(N)Oc3c2ccc2ccccc32)c1 (configuration not stated)	37*	20	13	38	nt
CCCCCCCC(=O)Nc1ccc(C(=O)N/N=C/c2cccc([N+](=O)[O-])c2)cc1	-5	50*	-4	0	2
O=C(O)c1cccc(S(=O)(=O)Nc2ccc([N+](=O)[O-])cc2O)c1	34	-2	0	-12	nt
Cc1ccccc1C(=O)N(C)c1ccccc1C(=O)NCc1ccccc1	-3	-2	-7	5	nt
COc1ccc(CC2S/C(=N/N=C/c3ccccc3O)NC2=O)cc1 (configuration not stated)	-10	58*	-1	i	nt
Cc1ccc(NCC(=O)N=Nc2c(O)[nH]c3ccc([N+](=O)[O-])cc23)cc1	33	29	5	0	nt
CC(=O)N1CCc2c(sc(NC(=O)C3CC3)c2-c2nc3ccccc3s2)C1	6	18	7	72*	0
SMILES	GSTO1 counter	UBC9 SUMO inh	HKDC1 inh	Apaf1 inhib	Redox H2O2 prof
COc1cc(C2C(C#N)=C(N)Oc3n[nH]c(-c4cccs4)c32)cc(OC)c1O (configuration not stated)	35*	-5	3	-1	-1
CC(OC(=O)Cc1c[nH]c2ccccc12)C(=O)Nc1ccccc1[N+](=O)[O-] (configuration not stated)	10	nt	10	10	nt
CC(=O)c1cc2c(O)c(O)ccc2o1	37*	-17	19	5	1
Cc1ccc(-c2nc3sc(C#N)c(N)n3c(=O)c2C#N)cc1	36*	31	0	8	-1
Cc1ccc(-c2cc(-c3ccccc3O)nc(N/N=C/c3cccnc3)n2)cc1	-8	53*	-4	-9	-4
C#CCOCCOCCOCCNc1nc(N2CCN(C(=O)CCCCCCCCCCNC(=O)[C@H](CO)n3cc(CCCSC)nn3)CC2)nc(N2CCN(C(=O)CCCCCCCCCCNC(=O)[C@H](CCCN=C(N)N)n3cc(C[C@@H](C)CC)nn3)CC2)n1	-4	nt	9	45*	nt
Cc1cc(C)nc(Nc2cccc(C(F)(F)F)c2)n1	36*	5	0	5	nt
NNC(=O)c1ccc(CSc2nc3ccccc3s2)cc1	3	0	1	13	-1
CCc1nnc(NC(=O)CSc2nnc(-c3ccco3)n2C)s1	6	14	-8	-9	3
CCCCSc1nc2c([nH]1)c(=O)n(C)c(=S)n2C	nt	nt	-2	nt	nt
COc1ccc(NC(=O)c2ccc([N+](=O)[O-])s2)c([N+](=O)[O-])c1	55*	4	-2	-25	0
O=C(COc1ccc2oc(-c3ccco3)cc(=O)c2c1)N1CCCCC1	-9	52*	-2	1	-1
Cc1ncsc1C(=O)N1CCCC(C(=O)c2ccc3ccccc3c2)C1 (configuration not stated)	2	20	-4	4	nt
O=[N+]([O-])c1cc(S(=O)(=O)N2CCCC2)ccc1NN=C1CCCCC1	-3	0	-8	10	1
CC(=O)Nc1nc(-c2ccccc2)cc(-c2ccco2)c1C#N	nt	nt	-5	-4	nt
COc1cc2c3nnc(-c4ccc(F)cc4)c-3cn(Cc3cccc(C)c3)c2cc1OC	0	32	0	53*	1
CC1=NOC(=O)/C1=C/c1ccc(-c2ccc(Cl)cc2)o1	32	44	nt	15	6
COc1ccc([C@@H](C)NC(=O)c2ccc3oc(C(C)C)nc3c2)cc1	3	-10	1	-10	nt
COc1ccc(CCN2CCC(Nc3nc4ccccc4n3Cc3ccc(F)cc3)CC2)cc1	3	6	-3	56*	1
C#CCOCCOCCOCCNc1nc(N2CCN(C(=O)CCCCCCCCCCNC(=O)[C@H]([C@@H](C)CC)n3cc(CCCCCN)nn3)CC2)nc(N2CCN(C(=O)CCCCCCCCCCNC(=O)[C@@H]([C@H](C)CC)n3cc(CCCCCN)nn3)CC2)n1	2	nt	nt	78*	nt
C/C(=N\NC(=O)CNC(=O)C1COc2ccccc2O1)c1ccco1 (configuration not stated)	7	4	-4	1	nt
CCOC(=O)c1ccccc1NS(=O)(=O)c1ccc(OCC)cc1	4	-13	14	22	0
O=C1CCCC2=C1C(c1ccc(O)c(O)c1)Nc1ccc3ncccc3c12 (configuration not stated)	78*	29	7	4	0
Cn1nc(-c2ccc(Cl)cc2)c2cc(C(=O)NCCCN3CCCC3)sc21	-1	14	-1	49*	-2
Cc1cccc2c1NC(=O)C2=O	nt	nt	10	nt	nt
SMILES	GSTO1 counter	UBC9 SUMO inh	HKDC1 inh	Apaf1 inhib	Redox H2O2 prof
OCCN(CCO)c1ccc(C(c2ccc(Cl)cc2)c2ccc(N(CCO)CCO)cc2Cl)c(Cl)c1	0	-20	-4	-9	0
CCOCC(=O)Nc1nc(C)cc(C)n1	0	69*	-7	-1	0
CCCOc1ccc(C(=O)Nc2cc(S(=O)(=O)N3CCOCC3)ccc2N2CCOCC2)cc1	nt	nt	-4	11	nt
O=C(COc1ccc2ccccc2c1)Nc1ccccc1C(=O)O	-24	11	0	-6	nt
Cc1ccc(NC(=O)c2ccc(CN3CCc4ccccc4C3)cc2)cc1	1	1	-1	48*	-8
O=C(NNC(=O)c1ccccc1F)c1cccc(-n2cccc2)c1	36*	nt	20	14	nt
Brc1cc2c(cc1Br)OCCOCCOCCO2	37*	29	-6	-1	nt
